# Measured values from ChEMBL document CHEMBL1914352, “Design, synthesis, docking, and biological evaluation of novel diazide-containing isoxazole- and pyrazole-based histone deacetylase probes” (J Med Chem, 2011).
# The source made the active and inactive calls. The rule behind the calls is not given here.
# Experiments:
# [1] = biological target: T1, Histone deacetylase 8 (Homo sapiens, UniProt Q9BY41); assay: Inhibition of human recombinant HDAC8 using Fluor de Lys as substrate
# T1 sequence (Q9BY41 whole entry): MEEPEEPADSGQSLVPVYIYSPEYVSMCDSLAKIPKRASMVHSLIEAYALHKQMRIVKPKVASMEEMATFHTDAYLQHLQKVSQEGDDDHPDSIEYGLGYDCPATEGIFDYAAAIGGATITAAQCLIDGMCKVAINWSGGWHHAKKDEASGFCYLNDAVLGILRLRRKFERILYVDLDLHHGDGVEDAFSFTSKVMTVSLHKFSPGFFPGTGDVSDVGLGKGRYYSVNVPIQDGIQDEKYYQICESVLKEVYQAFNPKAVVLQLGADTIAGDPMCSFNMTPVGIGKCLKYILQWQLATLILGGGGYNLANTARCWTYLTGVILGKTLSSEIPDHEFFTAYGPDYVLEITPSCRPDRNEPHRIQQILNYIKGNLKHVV
# [2] = tested on: HeLa; assay: cells; type: functional, cell-based; conditions: Homo sapiens, 72 h
# [3] = tested on: HepG2; assay: cells; type: functional, cell-based; conditions: Homo sapiens, HepG2, 72 h
# [4] = tested on: SH-SY5Y; assay: cells; type: functional, cell-based; conditions: Homo sapiens, 72 h
# [5] = tested on: HeLa; assay: cells; type: functional, cell-based; conditions: Homo sapiens, 48 h
# [6] = tested on: HepG2; assay: cells; type: functional, cell-based; conditions: Homo sapiens, HepG2, 24 h
# [7] = tested on: HepG2; assay: cells; type: functional, cell-based; conditions: Homo sapiens, HepG2, 48 h
# [8] = tested on: SH-SY5Y; assay: cells; type: functional, cell-based; conditions: Homo sapiens, 24 h
# [9] = biological target: Histone deacetylase 3/Nuclear receptor corepressor 2 (HDAC3/NCoR2) (Homo sapiens, UniProt O15379); assay: Inhibition of human recombinant HDAC3/NCoR2 using fluorophore-conjugated substrate Boc-L-Lys(Ac)-AMC; type: protein-complex assay
# [10] = tested on: SH-SY5Y; assay: Cytotoxicity against retinoic acid-differentiated human SH-SY5Y cells assessed as cell survival at 20 uM; type: cell-based
# Method in brief: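 SH-SY5Y cells are differentiated for 7–8 days in 1% FBS medium with 10 µM retinoic acid, then seeded at 2×10^4 cells/well in 1% FBS medium with 5 µM RA. After 24 h they go into phenol-red-free 1% FBS/RA medium with DMSO or 0.5–50 µM inhibitor, without or with 100 µM LY294002, for 24 h. Readout: XTT viability as % survival vs vehicle, four replicates ± SD, one-way ANOVA with Dunnett.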
# [11] = tested on: SH-SY5Y; assay: Neuroprotective activity against LY294002-induced stress in retinoic acid-differentiated human SH-SY5Y cells assessed as cell survival at 0.5 to 20 uM; type: functional, cell-based
# Method in brief: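 SH-SY5Y cells pre-differentiated with retinoic acid, seeded at 2×10^4 cells/well in 1% FBS medium with 5 µM retinoic acid. After 24 h, medium changed to phenol red free 1% FBS medium with 5 µM retinoic acid plus vehicle (DMSO) or 0.5–50 µM inhibitor (final), with or without 100 µM LY294002. Viability by XTT after 24 h. Expressed as percent survival relative to vehicle, four replicates ± SD. Analysed by one-way ANOVA with Dunnett's test.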
# [12] = tested on: HeLa; assay: cells; type: functional, cell-based; conditions: Homo sapiens, 24 h
# [13] = tested on: SH-SY5Y; assay: cells; type: functional, cell-based; conditions: Homo sapiens, 48 h
# [14] = biological target: T2, Histone deacetylase (Homo sapiens) (UniProt Q13547+O15379+Q9UBN7+Q92769+Q9UQL6+Q8WUI4+Q9BY41+Q96DB2+P56524+Q9UKV0+Q969S8); assay: Inhibition of HDAC in retinoic acid-differentiated human SH-SY5Y cells assessed as increase in histone H4 acetylation at 1 uM after 24 hrs by Western blot analysis in presence of 100 uM LY294002; type: cell-based
# [15] = biological target: T2, Histone deacetylase (Homo sapiens); assay: Inhibition of HDAC in retinoic acid-differentiated human SH-SY5Y cells assessed as increase in histone H4 acetylation at 1 uM after 24 hrs by Western blot analysis; type: cell-based
# [16] = biological target: Matrix metalloproteinase-14 (Homo sapiens, UniProt P50281); assay: Inhibition of MMP14
# [17] = biological target: Stromelysin-1 (Homo sapiens, UniProt P08254); assay: Inhibition of MMP3
# [18] = tested on: HepG2; assay: Induction of apoptosis in human HepG2 cells assessed as cleavage of caspase 3 at 1 to 10 uM after 24 hrs by Western blot analysis; type: functional, cell-based
# Method in brief: (§1)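 HepG2 cells are seeded at 2.7×10^5 cells/well in D7 medium (DMEM, 7% FBS), refed after 24 h, and after 1 h at 37 °C treated with DMSO or 1, 5 or 10 µM inhibitor. Lysis is in ice-cold 1% CHAPSO buffer (50 mM Hepes pH 7.4), 45 min at 4 °C. Immunoblots are probed for cleaved caspase 3 Asp175, acetyl-Lys373 p53, total p53 and GAPDH, detected by chemiluminescence, with band densitometry.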
# [19] = tested on: HepG2; assay: Induction of apoptosis in human HepG2 cells assessed as hyperacetylation of p53 at 1 to 10 uM by Western blot analysis; type: functional, cell-based; method in brief: as §1
# [20] = tested on: HepG2; assay: Induction of apoptosis in human HepG2 cells assessed as hyperacetylation of p53 after 24 hrs by Western blot analysis; type: functional, cell-based; method in brief: as §1
# [21] = tested on: HepG2; assay: Induction of apoptosis in human HepG2 cells assessed as cleavage of caspase 3 at 1 to 10 uM after 14 hrs by Western blot analysis; type: functional, cell-based; method in brief: as §1
# Histone deacetylase 3/Nuclear receptor corepressor 2 (HDAC3/NCoR2), sequence (O15379 whole entry): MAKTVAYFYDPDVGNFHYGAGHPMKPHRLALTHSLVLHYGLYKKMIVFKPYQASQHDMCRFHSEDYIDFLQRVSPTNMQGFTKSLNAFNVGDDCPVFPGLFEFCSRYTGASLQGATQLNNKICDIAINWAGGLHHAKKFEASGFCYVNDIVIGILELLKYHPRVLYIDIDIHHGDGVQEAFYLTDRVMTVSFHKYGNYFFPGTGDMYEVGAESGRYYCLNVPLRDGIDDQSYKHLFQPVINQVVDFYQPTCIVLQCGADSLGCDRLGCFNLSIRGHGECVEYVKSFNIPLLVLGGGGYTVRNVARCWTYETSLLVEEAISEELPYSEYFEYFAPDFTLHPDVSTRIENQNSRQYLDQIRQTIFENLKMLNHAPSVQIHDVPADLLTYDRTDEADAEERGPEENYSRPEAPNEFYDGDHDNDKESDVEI
# Histone deacetylase 3/Nuclear receptor corepressor 2 (HDAC3/NCoR2), sequence (Q9Y618 whole entry, further chain): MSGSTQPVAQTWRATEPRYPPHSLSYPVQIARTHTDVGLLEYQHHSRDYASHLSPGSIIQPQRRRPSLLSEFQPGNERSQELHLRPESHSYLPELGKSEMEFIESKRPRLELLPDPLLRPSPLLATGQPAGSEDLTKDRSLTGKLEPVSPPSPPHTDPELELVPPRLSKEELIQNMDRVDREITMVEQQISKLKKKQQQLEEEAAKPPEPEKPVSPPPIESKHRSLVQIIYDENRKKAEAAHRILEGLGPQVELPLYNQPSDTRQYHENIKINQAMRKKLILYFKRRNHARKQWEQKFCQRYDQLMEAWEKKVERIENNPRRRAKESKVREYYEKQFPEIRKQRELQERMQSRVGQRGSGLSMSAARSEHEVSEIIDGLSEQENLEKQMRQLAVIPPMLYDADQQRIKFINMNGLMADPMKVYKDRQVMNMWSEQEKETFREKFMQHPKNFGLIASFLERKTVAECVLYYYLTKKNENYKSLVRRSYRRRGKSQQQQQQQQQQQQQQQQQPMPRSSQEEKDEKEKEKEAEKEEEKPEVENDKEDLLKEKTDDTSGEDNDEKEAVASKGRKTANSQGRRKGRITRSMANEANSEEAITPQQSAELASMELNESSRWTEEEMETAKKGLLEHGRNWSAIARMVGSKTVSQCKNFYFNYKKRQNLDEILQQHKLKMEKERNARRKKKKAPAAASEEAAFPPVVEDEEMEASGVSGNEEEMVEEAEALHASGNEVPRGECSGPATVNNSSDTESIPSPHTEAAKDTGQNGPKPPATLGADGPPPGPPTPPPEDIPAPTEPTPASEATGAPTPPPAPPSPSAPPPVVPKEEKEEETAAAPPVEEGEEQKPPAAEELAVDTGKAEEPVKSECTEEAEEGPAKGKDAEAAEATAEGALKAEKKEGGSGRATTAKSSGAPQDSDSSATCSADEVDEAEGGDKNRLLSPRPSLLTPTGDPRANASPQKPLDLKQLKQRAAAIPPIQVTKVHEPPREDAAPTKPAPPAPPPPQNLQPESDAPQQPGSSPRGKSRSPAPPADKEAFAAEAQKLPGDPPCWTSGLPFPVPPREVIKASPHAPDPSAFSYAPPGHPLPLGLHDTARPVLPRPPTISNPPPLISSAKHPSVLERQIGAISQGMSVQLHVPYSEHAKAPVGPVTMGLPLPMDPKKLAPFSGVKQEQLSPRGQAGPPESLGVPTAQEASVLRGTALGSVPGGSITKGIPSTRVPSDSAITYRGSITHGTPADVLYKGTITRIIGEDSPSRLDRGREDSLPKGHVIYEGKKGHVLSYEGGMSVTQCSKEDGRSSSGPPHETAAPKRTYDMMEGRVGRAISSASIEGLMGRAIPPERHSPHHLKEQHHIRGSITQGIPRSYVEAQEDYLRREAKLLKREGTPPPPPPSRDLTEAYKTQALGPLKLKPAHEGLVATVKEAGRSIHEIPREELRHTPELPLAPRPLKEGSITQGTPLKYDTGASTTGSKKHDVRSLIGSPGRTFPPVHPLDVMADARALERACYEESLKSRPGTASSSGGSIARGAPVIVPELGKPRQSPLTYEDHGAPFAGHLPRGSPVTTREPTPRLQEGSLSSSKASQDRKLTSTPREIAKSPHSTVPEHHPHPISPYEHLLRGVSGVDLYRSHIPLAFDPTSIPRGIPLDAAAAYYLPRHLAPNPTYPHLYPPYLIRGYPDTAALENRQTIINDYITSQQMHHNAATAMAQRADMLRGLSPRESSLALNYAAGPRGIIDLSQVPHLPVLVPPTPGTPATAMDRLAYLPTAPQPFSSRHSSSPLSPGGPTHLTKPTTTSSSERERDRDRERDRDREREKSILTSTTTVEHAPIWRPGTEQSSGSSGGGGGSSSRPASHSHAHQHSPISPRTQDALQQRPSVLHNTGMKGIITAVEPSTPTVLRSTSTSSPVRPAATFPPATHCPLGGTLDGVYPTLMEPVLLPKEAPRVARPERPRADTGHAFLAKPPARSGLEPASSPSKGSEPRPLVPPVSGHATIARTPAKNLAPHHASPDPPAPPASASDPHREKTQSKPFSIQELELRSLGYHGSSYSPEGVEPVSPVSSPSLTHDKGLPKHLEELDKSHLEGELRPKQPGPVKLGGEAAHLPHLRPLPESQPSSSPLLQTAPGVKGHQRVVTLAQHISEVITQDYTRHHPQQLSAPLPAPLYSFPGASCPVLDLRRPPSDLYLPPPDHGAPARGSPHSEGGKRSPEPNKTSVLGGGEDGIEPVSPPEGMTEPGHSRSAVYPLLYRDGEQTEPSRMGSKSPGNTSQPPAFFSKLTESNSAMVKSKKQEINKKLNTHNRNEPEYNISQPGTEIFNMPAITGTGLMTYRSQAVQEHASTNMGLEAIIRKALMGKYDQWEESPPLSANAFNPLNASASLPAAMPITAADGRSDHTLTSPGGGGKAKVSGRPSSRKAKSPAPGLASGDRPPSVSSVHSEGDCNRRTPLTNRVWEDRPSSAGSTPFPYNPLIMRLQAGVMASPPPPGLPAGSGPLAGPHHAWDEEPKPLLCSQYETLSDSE
# Stromelysin-1, sequence (P08254 whole entry): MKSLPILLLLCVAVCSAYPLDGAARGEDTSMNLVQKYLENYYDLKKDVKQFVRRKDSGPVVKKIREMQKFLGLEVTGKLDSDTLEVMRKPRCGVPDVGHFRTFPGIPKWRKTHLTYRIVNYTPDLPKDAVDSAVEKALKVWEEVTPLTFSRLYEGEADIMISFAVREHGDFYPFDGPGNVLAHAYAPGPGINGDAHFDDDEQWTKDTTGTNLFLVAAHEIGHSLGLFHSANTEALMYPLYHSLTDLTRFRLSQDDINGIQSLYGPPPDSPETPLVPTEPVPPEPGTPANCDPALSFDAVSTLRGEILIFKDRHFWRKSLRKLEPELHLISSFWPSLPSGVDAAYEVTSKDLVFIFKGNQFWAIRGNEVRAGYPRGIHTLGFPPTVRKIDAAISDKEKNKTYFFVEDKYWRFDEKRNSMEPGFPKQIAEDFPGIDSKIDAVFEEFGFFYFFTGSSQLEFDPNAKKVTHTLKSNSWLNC
smiles,measurement,setting,value
O=C(CCCCCCC(=O)Nc1cnn(Cc2ccccc2)c1)NO,IC50,[1],0.076 µM
same,EC50,[2],5.5 µM
same,EC50,[3],5.5 µM
same,EC50,[4],23.2 µM
same,EC50,[5],10.6 µM
same,EC50,[6],> 50 µM
same,EC50,[7],12.6 µM
same,EC50,[8],> 50 µM
same,IC50,[9],0.044 µM
same,Activity,[10],Non-toxic
same,Activity,[11],inactive
same,EC50,[12],46.6 µM
same,EC50,[13],22.7 µM
[N-]=[N+]=Nc1ccc(-c2cc(C(=O)NCCCCCCC(=O)NO)no2)cc1,IC50,[1],0.707 µM
same,IC50,[9],0.073 µM
same,inhibition,[14],Active
same,inhibition,[15],Active
[N-]=[N+]=NCc1cc(N=[N+]=[N-])cc(C(=O)Nc2ccc(Cn3cc(NC(=O)CCCCCCC(=O)NO)cn3)cc2)c1,IC50,[1],0.487 µM
same,IC50,[9],0.432 µM
CNC(=O)[C@H](Cc1c[nH]c2ccccc12)NC(=O)[C@@H](CC(=O)NO)CC(C)C [ILOMASTAT],IC50,[16],0.00041 µM
same,IC50,[17],0.00762 µM
O=C(CCCCCCC(=O)Nc1cnn(Cc2ccc([N+](=O)[O-])cc2)c1)NO,IC50,[1],0.082 µM
same,IC50,[9],0.059 µM
O=C(CCCCCCC(=O)Nc1ccccc1)NO,Activity,[18],Active
same,Activity,[19],inactive
same,Activity,[20],inactive
same,Activity,[21],Active
[N-]=[N+]=NCc1cc(COc2ccc(NC(=O)CCCCCCC(=O)NO)cc2)cc(N=[N+]=[N-])c1,IC50,[9],1.48 µM
CC(C)(C)OC(=O)Nc1ccc(Cn2cc(NC(=O)CCCCCCC(=O)NO)cn2)cc1,IC50,[1],0.147 µM
same,IC50,[9],0.191 µM
[N-]=[N+]=Nc1ccc(Cn2cc(NC(=O)CCCCCCC(=O)NO)cn2)cc1,IC50,[1],0.028 µM
same,EC50,[2],4.6 µM
same,EC50,[3],5.9 µM
same,EC50,[4],23.1 µM
same,EC50,[5],9.9 µM
same,EC50,[6],> 50 µM
same,EC50,[7],12.7 µM
same,EC50,[8],> 50 µM
same,IC50,[9],0.022 µM
same,Activity,[10],Non-toxic
same,Activity,[11],inactive
same,EC50,[12],38.3 µM
same,EC50,[13],23.6 µM
